Experimental data from ChEMBL document CHEMBL4270642, “Boronic ester-linked macrocyclic lipopeptides as serine protease inhibitors targeting Escherichia coli type I signal peptidase” (Eur J Med Chem, 2018).
Values after ≈ are worked out from the molar mass of the structure shown.

Tests used:
[1] = Hemolytic activity in human RBC at 100 uM after 45 mins by spectrophotometric method relative to control; type: ADME, cell-based, Erythrocyte; details: red blood cells (erythrocytes), read-out: Activity
In short: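 Heparinized human blood; red cells washed three times in Tyrode buffer pH 7.4. Compound at 100 µM final with 1% DMSO and 50% RBC, shaken (250 rpm) 45 min at 37 °C. Cells pelleted (1000 × g, 10 min); supernatant haemoglobin at 540 nm. Percent lysis relative to buffer-only and 2% Triton X-100 controls.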

Signal peptidase I = Signal peptidase I (Escherichia coli K-12, UniProt P00803); assay: Inhibition of Escherichia coli type 1 signal peptidase lepB preincubated for 10 mins followed by Dabcyl-VGGTATAYGAFSRPGLE-(EDANS)-OH substrate addition measured after 2 hrs by FRET based assay
Chain of Signal peptidase I (P00803 whole entry): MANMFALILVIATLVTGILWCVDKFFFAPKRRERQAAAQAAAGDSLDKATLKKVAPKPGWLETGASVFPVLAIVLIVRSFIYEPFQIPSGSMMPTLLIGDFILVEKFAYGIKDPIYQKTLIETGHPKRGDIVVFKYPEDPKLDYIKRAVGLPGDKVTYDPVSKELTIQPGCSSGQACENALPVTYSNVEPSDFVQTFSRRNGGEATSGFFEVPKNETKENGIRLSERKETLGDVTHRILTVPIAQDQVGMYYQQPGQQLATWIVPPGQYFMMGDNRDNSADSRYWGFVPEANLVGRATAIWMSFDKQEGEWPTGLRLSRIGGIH
In short: (§1)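 EcLepB (about 50 nM estimated) preincubated 10 min with compound. Reaction started with Dabcyl/EDANS FRET peptide at 8 µM final (Km 20 µM). Fluorescence followed continuously at 535 nm, 22 °C, for 2 h. Cleavage rates plotted against inhibitor concentration; IC50 from non-linear regression of sigmoidal dose-response curves.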

Escherichia coli [2] = assay: Antibacterial activity against Escherichia coli ATCC 25922 after 16 to 20 hrs by broth microdilution method; type: functional
In short: (§2)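 Broth microdilution in cation-adjusted Mueller-Hinton II per EUCAST/CLSI; two-fold compound series 64 down to 0.25 µg/mL final. Inoculum from fresh colonies (non-selective agar, 18-24 h, 35 ± 2 °C), adjusted to 0.5 McFarland, diluted to about 5 × 10^5 CFU/mL final. Static incubation 16-20 h at 35 ± 2 °C; MIC read visually as complete growth inhibition against medium-only wells.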

Escherichia coli [3] = assay: Antibacterial activity against tolC deficient Escherichia coli CH3130 after 16 to 20 hrs by broth microdilution method; type: functional; in short: as §2
Escherichia coli [4] = assay: Antibacterial activity against Escherichia coli D22 CGSG 5163 harboring Ips mutant after 16 to 20 hrs by broth microdilution method; type: functional
In short: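 Broth microdilution in cation-adjusted Mueller-Hinton II broth, following EUCAST and CLSI guidelines. Two-fold series at final concentrations 64 down to 0.25 µg/mL, with medium-only and growth controls. Inoculum from fresh colonies (18-24 h, 35 °C ± 2 °C) adjusted to 0.5 McFarland, final ≈5 × 10^5 CFU/mL. Plates incubated unshaken 16-20 h at 35 °C ± 2 °C. MIC read visually as complete inhibition of growth.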

Pseudomonas aeruginosa [5] = assay: Antibacterial activity against Pseudomonas aeruginosa PAO1 after 16 to 20 hrs by broth microdilution method; type: functional; in short: as §2
Pseudomonas aeruginosa [6] = assay: Antibacterial activity against efflux defective Pseudomonas aeruginosa PAO750 after 16 to 20 hrs by broth microdilution method; type: functional; in short: as §2
Klebsiella pneumoniae = assay: Antibacterial activity against Klebsiella pneumoniae ATCC 13883 after 16 to 20 hrs by broth microdilution method; type: functional; in short: as §2
HepG2 = assay: Cytotoxicity against human HepG2 cells after 72 hrs by FMSA; type: cell-based; details: HepG2, 72 h
In short: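 HepG2 (ATCC) grown in EMEM with 10% FBS, pen/strep, 2 mM L-glutamine, used up to 20 passages. Seeded at 1000 cells/well, cultured overnight, then dosed acoustically from DMSO stocks. Eight two-fold dilutions in duplicate from top 64 or 32 µM; 72 h at 37 °C, 5% CO2. Fluorescein diacetate hydrolysis read at ex 485/em 530 nm; IC50 by non-linear regression.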

Acinetobacter baumannii = assay: Antibacterial activity against Acinetobacter baumannii ATCC 19606 after 16 to 20 hrs by broth microdilution method; type: functional; details: ATCC 19606 = CIP 70.34 = JCM 6841; in short: as §2
Staphylococcus aureus = assay: Antibacterial activity against Staphylococcus aureus ATCC 29213 after 16 to 20 hrs by broth microdilution method; type: functional; in short: as §2
[7] = molecular target: Signal peptidase I (Escherichia coli K-12) (UniProt P00803); assay: Inhibition of Escherichia coli type 1 signal peptidase lepB assessed as residual activity at 10 uM preincubated for 10 mins followed by Dabcyl-VGGTATAYGAFSRPGLE-(EDANS)-OH substrate addition measured after 2 hrs by FRET based assay (reference value: 100%); in short: as §1
Chain of Signal peptidase I (Escherichia coli K-12) (P00803 whole entry): as above

[8] = molecular target: Signal peptidase I (Escherichia coli K-12) (UniProt P00803); assay: Inhibition of Escherichia coli type 1 signal peptidase lepB assessed as residual activity at 5 uM preincubated for 10 mins followed by Dabcyl-VGGTATAYGAFSRPGLE-(EDANS)-OH substrate addition measured after 2 hrs by FRET based assay (reference value: 100%); in short: as §1
[9] = molecular target: Signal peptidase I (Escherichia coli K-12) (UniProt P00803); assay: Inhibition of Escherichia coli type 1 signal peptidase lepB assessed as residual activity at 2.5 uM preincubated for 10 mins followed by Dabcyl-VGGTATAYGAFSRPGLE-(EDANS)-OH substrate addition measured after 2 hrs by FRET based assay (reference value: 100%); in short: as §1
[10] = molecular target: Signal peptidase I (Escherichia coli K-12) (UniProt P00803); assay: Inhibition of Escherichia coli type 1 signal peptidase lepB assessed as residual activity at 1.25 uM preincubated for 10 mins followed by Dabcyl-VGGTATAYGAFSRPGLE-(EDANS)-OH substrate addition measured after 2 hrs by FRET based assay (reference value: 100%); in short: as §1
[11] = molecular target: Signal peptidase I (Escherichia coli K-12) (UniProt P00803); assay: Inhibition of Escherichia coli type 1 signal peptidase lepB assessed as residual activity at 0.625 uM preincubated for 10 mins followed by Dabcyl-VGGTATAYGAFSRPGLE-(EDANS)-OH substrate addition measured after 2 hrs by FRET based assay (reference value: 100%); in short: as §1
[12] = molecular target: Signal peptidase I (Escherichia coli K-12) (UniProt P00803); assay: Inhibition of Escherichia coli type 1 signal peptidase lepB assessed as residual activity at 0.3125 uM preincubated for 10 mins followed by Dabcyl-VGGTATAYGAFSRPGLE-(EDANS)-OH substrate addition measured after 2 hrs by FRET based assay (reference value: 100%); in short: as §1
[13] = molecular target: Signal peptidase I (Escherichia coli K-12) (UniProt P00803); assay: Inhibition of Escherichia coli type 1 signal peptidase lepB assessed as residual activity at 0.1563 uM preincubated for 10 mins followed by Dabcyl-VGGTATAYGAFSRPGLE-(EDANS)-OH substrate addition measured after 2 hrs by FRET based assay (reference value: 100%); in short: as §1
[14] = molecular target: Signal peptidase I (Escherichia coli K-12) (UniProt P00803); assay: Inhibition of Escherichia coli type 1 signal peptidase lepB assessed as residual activity at 0.0781 uM preincubated for 10 mins followed by Dabcyl-VGGTATAYGAFSRPGLE-(EDANS)-OH substrate addition measured after 2 hrs by FRET based assay (reference value: 100%); in short: as §1
[15] = molecular target: Signal peptidase I (Escherichia coli K-12) (UniProt P00803); assay: Inhibition of Escherichia coli type 1 signal peptidase lepB assessed as residual activity at 0.0391 uM preincubated for 10 mins followed by Dabcyl-VGGTATAYGAFSRPGLE-(EDANS)-OH substrate addition measured after 2 hrs by FRET based assay (reference value: 100%); in short: as §1
[16] = molecular target: Signal peptidase I (Escherichia coli K-12) (UniProt P00803); assay: Inhibition of Escherichia coli type 1 signal peptidase lepB assessed as residual activity at 0.0195 uM preincubated for 10 mins followed by Dabcyl-VGGTATAYGAFSRPGLE-(EDANS)-OH substrate addition measured after 2 hrs by FRET based assay (reference value: 100%); in short: as §1
[17] = molecular target: Signal peptidase I (Escherichia coli K-12) (UniProt P00803); assay: Inhibition of Escherichia coli type 1 signal peptidase lepB assessed as residual activity at 0.0098 uM preincubated for 10 mins followed by Dabcyl-VGGTATAYGAFSRPGLE-(EDANS)-OH substrate addition measured after 2 hrs by FRET based assay (reference value: 100%); in short: as §1
[18] = molecular target: Signal peptidase I (Escherichia coli K-12) (UniProt P00803); assay: Inhibition of Escherichia coli type 1 signal peptidase lepB assessed as residual activity at 0.0049 uM preincubated for 10 mins followed by Dabcyl-VGGTATAYGAFSRPGLE-(EDANS)-OH substrate addition measured after 2 hrs by FRET based assay (reference value: 100%); in short: as §1
[19] = molecular target: Signal peptidase I (Escherichia coli K-12) (UniProt P00803); assay: Inhibition of Escherichia coli type 1 signal peptidase lepB assessed as residual activity at 0.0024 uM preincubated for 10 mins followed by Dabcyl-VGGTATAYGAFSRPGLE-(EDANS)-OH substrate addition measured after 2 hrs by FRET based assay (reference value: 100%); in short: as §1
[20] = molecular target: Signal peptidase I (Escherichia coli K-12) (UniProt P00803); assay: Inhibition of Escherichia coli type 1 signal peptidase lepB assessed as residual activity at 0.0012 uM preincubated for 10 mins followed by Dabcyl-VGGTATAYGAFSRPGLE-(EDANS)-OH substrate addition measured after 2 hrs by FRET based assay (reference value: 100%); in short: as §1
[21] = molecular target: Signal peptidase I (Escherichia coli K-12) (UniProt P00803); assay: Inhibition of Escherichia coli type 1 signal peptidase lepB assessed as residual activity at 0.0006 uM preincubated for 10 mins followed by Dabcyl-VGGTATAYGAFSRPGLE-(EDANS)-OH substrate addition measured after 2 hrs by FRET based assay (reference value: 100%); in short: as §1

SMILES | hemolysis at 0.75 h, 100 µM [1] [%] | IC50 (Signal peptidase I) [nM] | MIC (Escherichia coli [2]) [µg/mL] | MIC (Escherichia coli [3]) [µg/mL] | MIC (Escherichia coli [4]) [µg/mL] | MIC (Pseudomonas aeruginosa [5]) [µg/mL] | MIC (Pseudomonas aeruginosa [6]) [µg/mL] | MIC (Klebsiella pneumoniae) [µg/mL] | IC50 (HepG2) [nM] | MIC (Acinetobacter baumannii) [µg/mL] | MIC (Staphylococcus aureus) [µg/mL] | Activity [7] [%] | Activity [8] [%] | Activity [9] [%] | Activity [10] [%] | Activity [11] [%] | Activity [12] [%] | Activity [13] [%] | Activity [14] [%] | Activity [15] [%] | further results
CCCCCCc1ccc(-c2ccc(C(=O)N[C@@H](Cc3cnc[nH]3)C(=O)N[C@H](C(=O)N[C@@H](C)C(=O)N[C@H]3Cc4cn(nn4)CCCN4C[C@@H]5OB(O[C@@H]5C4)[C@H](C)NC3=O)[C@@H](C)O)cc2)cc1 | 4.1 | 107 | > 64 | > 64 | 64 (≈ 70.5 µM) | > 64 | > 64 | > 64 | 5400 | > 64 | > 64 | 20.8 | 25 | 27.8 | 34.1 | 34.2 | 39.7 | 52 | 66.2 | 76.7 | Activity [16]: 81%; Activity [17]: 91.4%; Activity [18]: 90.8%; Activity [19]: 94.7%; Activity [20]: 94%; Activity [21]: 94.5%
CCCCCCc1ccc(-c2ccc(C(=O)N[C@@H](CCCN)C(=O)N[C@H](C(=O)N[C@@H](C)C(=O)N[C@H]3Cc4cn(nn4)CCN4C[C@@H]5OB(O[C@@H]5C4)[C@H](C)NC3=O)[C@@H](C)O)cc2)cc1 | 10.1 | 104 | 64 (≈ 73.5 µM) | 16 (≈ 18.4 µM) | 32 (≈ 36.7 µM) | > 64 | > 64 | 64 (≈ 73.5 µM) | 9500 | 32 (≈ 36.7 µM) | 32 (≈ 36.7 µM) | 17.8 | 26.7 | 29.8 | 32.9 | 36.3 | 38.8 | 47.2 | 61.4 | 63.8 | Activity [16]: 71.3%; Activity [17]: 77.9%; Activity [18]: 77%; Activity [19]: 79.9%; Activity [20]: 80.6%; Activity [21]: 97.3%
